Data published in ChEMBL document CHEMBL5696442, “Discovery of type II inhibitors of TGFβ-activated kinase 1 (TAK1) and mitogen-activated protein kinase kinase kinase kinase 2 (MAP4K2)” (J Med Chem, 2015).

Experiments:
[1] = target: Casein kinase II subunit alpha (Homo sapiens) (UniProt P68400); assay: Inhibition of CK2a1 Protein Kinase Domain in human A-375 cells at 0.5 uM by KiNativ Profiling analysis relative to control; assay type: cell-based
Outline: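 Live A375 melanoma cells were treated with compound at 5 or 0.5 μM. The cells were then lysed, and the lysates were labeled with a lysine-reactive ATP or ADP-biotin acyl probe (KiNativ). Inhibition is the compound's protection of each kinase labeling-site peptide from probe labeling, relative to untreated control.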

[2] = target: Serine/threonine-protein kinase 10 (Homo sapiens) (UniProt O94804); assay: Inhibition of LOK Lys1 labeling site harbouring ETGALAAAKVIETK in human A-375 cells at 0.5 uM by KiNativ Profiling analysis relative to control; assay type: cell-based
[3] = target: T1, Serine/threonine-protein kinase LATS2 (Homo sapiens) (UniProt Q9NRM7); assay: Inhibition of LATS2 Lys2 labeling site in human A-375 cells at 0.5 uM by KiNativ Profiling analysis relative to control; assay type: cell-based
T1 sequence (whole entry): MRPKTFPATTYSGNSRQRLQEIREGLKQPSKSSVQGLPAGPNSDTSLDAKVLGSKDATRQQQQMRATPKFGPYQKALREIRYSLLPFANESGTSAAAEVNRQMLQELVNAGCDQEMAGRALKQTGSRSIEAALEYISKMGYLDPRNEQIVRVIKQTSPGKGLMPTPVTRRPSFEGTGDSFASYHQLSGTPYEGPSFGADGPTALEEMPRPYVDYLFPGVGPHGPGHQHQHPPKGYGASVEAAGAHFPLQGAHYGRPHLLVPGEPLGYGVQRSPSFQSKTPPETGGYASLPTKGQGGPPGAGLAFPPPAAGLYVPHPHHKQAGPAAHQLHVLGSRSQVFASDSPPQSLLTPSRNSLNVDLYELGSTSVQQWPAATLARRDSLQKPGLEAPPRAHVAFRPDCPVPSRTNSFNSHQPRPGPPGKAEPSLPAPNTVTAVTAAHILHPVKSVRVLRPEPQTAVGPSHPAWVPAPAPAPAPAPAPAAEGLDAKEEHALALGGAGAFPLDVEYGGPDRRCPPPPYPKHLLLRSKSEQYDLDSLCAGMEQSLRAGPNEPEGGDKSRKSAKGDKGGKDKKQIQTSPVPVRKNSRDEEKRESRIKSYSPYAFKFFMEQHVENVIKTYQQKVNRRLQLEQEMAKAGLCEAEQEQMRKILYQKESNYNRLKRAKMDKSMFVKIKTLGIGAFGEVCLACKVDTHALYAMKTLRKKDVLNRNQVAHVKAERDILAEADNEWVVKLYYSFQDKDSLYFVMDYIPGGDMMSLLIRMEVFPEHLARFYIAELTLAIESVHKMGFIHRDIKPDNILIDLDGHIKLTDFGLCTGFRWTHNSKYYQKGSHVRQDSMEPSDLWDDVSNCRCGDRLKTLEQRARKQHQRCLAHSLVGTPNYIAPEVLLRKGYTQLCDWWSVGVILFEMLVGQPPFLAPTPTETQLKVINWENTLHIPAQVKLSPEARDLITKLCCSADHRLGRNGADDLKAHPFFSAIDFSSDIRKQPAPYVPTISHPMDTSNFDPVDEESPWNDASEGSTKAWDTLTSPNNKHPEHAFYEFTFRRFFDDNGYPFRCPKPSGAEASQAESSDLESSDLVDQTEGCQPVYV

[4] = target: RAC-alpha serine/threonine-protein kinase (Homo sapiens) (UniProt P31749); assay: Inhibition of AKT1 ATP Loop labeling site in human A-375 cells at 0.05 uM by KiNativ Profiling analysis relative to control; assay type: cell-based
[5] = target: Ribosomal protein S6 kinase alpha-3 (Homo sapiens) (UniProt P51812); assay: Inhibition of RSK2 domain2 Protein Kinase Domain in human A-375 cells at 0.5 uM by KiNativ Profiling analysis relative to control; assay type: cell-based
Outline: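 Live A375 melanoma cells treated with compound at 5 or 0.5 μM, then lysed. Lysate kinases were labeled with a lysine-reactive ATP or ADP-biotin probe. Inhibition was read as protection of labeling sites from the probe.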

[6] = target: Tyrosine-protein kinase Fer (Homo sapiens, UniProt P16591); assay: Inhibition of FER ACT labeling site in human A-375 cells at 0.5 uM by KiNativ Profiling analysis relative to control; assay type: cell-based
Ephrin type-A receptor 2 = Ephrin type-A receptor 2 (Homo sapiens, UniProt P29317); assay: Inhibition of EphA2 ACT labeling site in human Huh-7 cells at 1 uM by KiNativ Profiling analysis relative to control; assay type: cell-based
[7] = target: T2, Ephrin type-B receptor 2 (Homo sapiens) (UniProt P29323); assay: Inhibition of EphB2 ACT labeling site in human A-375 cells at 0.05 uM by KiNativ Profiling analysis relative to control; assay type: cell-based
T2 sequence (whole entry): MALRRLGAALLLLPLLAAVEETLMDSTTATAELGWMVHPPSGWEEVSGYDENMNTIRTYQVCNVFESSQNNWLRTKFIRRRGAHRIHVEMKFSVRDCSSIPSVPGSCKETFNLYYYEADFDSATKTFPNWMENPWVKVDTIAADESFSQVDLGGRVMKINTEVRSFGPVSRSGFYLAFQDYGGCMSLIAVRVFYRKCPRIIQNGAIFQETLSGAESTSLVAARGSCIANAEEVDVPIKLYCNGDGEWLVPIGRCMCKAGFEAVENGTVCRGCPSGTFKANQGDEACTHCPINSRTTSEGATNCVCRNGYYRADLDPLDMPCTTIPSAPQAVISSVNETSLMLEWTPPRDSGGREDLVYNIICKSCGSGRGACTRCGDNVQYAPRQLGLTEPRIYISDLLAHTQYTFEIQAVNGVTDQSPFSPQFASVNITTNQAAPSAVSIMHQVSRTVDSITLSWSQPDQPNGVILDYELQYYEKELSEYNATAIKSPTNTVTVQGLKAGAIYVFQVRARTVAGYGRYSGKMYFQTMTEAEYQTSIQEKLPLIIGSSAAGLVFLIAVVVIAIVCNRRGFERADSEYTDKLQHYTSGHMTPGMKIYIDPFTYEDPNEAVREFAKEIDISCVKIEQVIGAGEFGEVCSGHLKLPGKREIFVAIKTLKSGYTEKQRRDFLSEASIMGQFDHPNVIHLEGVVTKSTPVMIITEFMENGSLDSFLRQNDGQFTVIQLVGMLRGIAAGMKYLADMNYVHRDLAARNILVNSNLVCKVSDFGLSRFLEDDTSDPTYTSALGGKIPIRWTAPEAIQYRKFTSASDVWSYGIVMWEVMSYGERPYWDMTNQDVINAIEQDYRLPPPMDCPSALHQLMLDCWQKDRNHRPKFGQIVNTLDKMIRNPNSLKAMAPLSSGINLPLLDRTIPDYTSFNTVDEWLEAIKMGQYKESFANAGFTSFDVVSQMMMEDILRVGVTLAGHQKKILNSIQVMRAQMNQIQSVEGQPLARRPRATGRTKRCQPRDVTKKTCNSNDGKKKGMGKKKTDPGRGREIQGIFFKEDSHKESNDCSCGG

[8] = Inhibition of IL-1 induced p38 MAPK phosphorylation level in TAK1 deficient mouse MEF cells at 500 nM incubated for 1 hr followed by IL-1 stimulation by Western blot analysis relative to control; assay type: functional

Sequence of Tyrosine-protein kinase Fer (P16591 whole entry, looked up): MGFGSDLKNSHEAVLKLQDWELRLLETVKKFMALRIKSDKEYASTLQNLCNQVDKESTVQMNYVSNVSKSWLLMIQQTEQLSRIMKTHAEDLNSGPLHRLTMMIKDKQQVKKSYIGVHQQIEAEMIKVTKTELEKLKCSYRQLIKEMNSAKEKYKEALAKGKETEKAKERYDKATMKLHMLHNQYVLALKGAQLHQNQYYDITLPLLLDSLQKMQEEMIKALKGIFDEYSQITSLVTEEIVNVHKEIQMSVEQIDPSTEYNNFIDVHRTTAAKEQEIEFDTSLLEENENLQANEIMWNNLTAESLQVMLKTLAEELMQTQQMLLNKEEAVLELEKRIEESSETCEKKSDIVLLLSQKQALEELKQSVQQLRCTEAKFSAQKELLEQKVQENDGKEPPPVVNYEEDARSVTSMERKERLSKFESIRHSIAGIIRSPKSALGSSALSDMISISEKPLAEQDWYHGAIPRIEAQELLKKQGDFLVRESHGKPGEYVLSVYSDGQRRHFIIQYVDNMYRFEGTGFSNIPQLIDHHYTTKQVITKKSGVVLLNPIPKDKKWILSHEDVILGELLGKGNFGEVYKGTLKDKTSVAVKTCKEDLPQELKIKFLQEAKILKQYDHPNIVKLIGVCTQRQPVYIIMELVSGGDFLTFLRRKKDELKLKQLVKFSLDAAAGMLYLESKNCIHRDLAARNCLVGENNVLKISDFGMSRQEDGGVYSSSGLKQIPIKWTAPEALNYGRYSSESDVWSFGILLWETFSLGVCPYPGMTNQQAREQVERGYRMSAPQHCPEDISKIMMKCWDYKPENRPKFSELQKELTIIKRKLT
Sequence of RAC-alpha serine/threonine-protein kinase (Homo sapiens) (P31749 whole entry, the tested form may be a part): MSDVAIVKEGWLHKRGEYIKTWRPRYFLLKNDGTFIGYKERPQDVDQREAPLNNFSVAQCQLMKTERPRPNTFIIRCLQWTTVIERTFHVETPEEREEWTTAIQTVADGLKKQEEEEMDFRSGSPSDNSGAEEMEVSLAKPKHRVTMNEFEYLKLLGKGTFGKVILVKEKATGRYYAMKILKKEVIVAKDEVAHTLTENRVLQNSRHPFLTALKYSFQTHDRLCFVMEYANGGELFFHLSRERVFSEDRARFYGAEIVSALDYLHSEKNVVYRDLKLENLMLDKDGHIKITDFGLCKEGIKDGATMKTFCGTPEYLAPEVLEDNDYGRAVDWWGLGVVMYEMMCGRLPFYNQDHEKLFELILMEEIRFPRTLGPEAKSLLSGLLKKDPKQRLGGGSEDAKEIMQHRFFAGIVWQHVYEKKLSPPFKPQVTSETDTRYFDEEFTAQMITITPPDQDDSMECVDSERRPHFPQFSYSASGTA
Sequence of Casein kinase II subunit alpha (Homo sapiens) (P68400 whole entry, looked up, the tested form may be a part): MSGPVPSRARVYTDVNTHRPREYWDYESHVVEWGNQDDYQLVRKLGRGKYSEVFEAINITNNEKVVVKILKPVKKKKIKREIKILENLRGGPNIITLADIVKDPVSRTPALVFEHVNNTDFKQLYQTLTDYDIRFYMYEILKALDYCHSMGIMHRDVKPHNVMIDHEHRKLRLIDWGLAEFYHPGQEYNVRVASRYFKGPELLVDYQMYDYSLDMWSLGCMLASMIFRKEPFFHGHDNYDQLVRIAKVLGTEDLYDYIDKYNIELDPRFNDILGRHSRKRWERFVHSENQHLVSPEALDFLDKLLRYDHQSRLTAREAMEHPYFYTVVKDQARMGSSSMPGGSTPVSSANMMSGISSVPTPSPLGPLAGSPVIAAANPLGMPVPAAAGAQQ
Sequence of Ephrin type-A receptor 2 (P29317 whole entry): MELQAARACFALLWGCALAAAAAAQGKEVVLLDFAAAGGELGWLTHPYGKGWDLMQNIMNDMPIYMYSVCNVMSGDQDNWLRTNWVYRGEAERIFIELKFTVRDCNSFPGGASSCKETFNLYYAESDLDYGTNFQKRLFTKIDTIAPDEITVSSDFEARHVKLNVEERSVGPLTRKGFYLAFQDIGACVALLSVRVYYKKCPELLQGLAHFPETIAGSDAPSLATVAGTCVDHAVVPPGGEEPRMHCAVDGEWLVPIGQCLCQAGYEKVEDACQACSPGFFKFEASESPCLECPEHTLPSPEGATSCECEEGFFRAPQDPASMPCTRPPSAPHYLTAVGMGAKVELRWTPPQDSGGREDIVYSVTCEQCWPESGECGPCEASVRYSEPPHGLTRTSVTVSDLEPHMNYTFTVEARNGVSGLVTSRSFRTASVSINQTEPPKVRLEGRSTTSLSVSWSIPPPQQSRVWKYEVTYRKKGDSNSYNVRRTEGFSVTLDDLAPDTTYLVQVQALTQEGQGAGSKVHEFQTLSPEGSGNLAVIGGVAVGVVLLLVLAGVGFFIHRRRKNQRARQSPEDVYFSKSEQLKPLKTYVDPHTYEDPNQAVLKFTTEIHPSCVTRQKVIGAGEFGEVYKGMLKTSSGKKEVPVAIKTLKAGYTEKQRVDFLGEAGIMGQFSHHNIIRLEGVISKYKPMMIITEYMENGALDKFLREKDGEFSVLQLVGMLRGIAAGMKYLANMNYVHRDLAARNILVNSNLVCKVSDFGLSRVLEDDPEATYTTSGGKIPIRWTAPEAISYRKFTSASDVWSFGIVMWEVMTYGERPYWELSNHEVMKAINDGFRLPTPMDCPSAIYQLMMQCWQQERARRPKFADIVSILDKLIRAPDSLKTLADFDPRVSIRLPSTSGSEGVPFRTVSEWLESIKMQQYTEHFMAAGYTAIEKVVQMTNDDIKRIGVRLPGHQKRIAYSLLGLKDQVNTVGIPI
Sequence of Serine/threonine-protein kinase 10 (Homo sapiens) (O94804 whole entry, looked up): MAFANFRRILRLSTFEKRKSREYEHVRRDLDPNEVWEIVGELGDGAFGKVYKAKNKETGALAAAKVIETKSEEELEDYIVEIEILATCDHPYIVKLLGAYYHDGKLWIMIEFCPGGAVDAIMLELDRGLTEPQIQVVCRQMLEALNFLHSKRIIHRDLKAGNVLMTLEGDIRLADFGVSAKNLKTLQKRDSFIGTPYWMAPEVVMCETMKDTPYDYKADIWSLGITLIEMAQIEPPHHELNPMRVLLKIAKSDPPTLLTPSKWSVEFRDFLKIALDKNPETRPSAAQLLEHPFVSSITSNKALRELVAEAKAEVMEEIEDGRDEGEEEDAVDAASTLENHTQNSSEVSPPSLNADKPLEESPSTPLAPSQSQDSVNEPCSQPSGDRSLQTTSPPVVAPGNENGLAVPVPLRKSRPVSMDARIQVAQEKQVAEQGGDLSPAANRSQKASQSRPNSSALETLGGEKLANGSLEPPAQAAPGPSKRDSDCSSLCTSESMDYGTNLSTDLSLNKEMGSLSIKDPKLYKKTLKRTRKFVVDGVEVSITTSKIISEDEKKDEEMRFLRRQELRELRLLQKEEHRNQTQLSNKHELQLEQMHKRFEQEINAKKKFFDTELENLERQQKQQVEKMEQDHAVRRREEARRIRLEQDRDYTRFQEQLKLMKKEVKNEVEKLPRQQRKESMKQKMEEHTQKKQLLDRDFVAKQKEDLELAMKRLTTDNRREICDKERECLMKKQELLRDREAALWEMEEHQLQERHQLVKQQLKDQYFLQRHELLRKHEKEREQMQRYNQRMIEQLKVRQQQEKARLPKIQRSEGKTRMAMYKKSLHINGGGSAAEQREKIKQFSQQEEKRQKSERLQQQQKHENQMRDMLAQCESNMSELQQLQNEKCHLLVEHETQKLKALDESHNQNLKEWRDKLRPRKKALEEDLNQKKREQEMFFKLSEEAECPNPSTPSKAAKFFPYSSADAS
Sequence of Ribosomal protein S6 kinase alpha-3 (Homo sapiens) (P51812 whole entry, the tested form may be a part): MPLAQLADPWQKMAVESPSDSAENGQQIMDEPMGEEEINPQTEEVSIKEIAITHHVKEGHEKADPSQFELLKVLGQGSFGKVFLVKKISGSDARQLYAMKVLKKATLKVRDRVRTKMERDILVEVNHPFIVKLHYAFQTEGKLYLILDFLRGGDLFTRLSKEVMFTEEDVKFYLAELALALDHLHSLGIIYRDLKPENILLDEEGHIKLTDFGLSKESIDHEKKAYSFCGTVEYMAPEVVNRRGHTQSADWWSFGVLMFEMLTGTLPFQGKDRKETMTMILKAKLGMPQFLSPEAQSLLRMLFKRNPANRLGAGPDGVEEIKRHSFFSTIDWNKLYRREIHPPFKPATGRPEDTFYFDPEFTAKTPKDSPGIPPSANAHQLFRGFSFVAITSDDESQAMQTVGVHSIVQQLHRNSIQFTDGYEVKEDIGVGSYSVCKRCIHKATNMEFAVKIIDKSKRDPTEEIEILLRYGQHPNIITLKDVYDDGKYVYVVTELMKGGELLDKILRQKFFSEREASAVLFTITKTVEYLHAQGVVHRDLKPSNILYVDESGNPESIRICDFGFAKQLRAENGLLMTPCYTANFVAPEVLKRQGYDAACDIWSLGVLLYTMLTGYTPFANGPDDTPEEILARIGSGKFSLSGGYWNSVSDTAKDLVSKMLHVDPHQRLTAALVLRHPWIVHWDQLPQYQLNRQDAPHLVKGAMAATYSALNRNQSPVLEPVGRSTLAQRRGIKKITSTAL

Structure (SMILES) | inhibition [1] | inhibition [2] | inhibition [3] | inhibition [4] | inhibition [5] | inhibition [6] | inhibition (Ephrin type-A receptor 2) | inhibition [7] | inhibition at 0.5 µM [8]
CCN1CCN(Cc2ccc(NC(=O)c3ccc(C)c(Oc4ccnc5[nH]ccc45)c3)cc2C(F)(F)F)CC1 | 2% | 71.7% | 12.6% | -7.9% | 7.2% | 88% | 16.1% | 5% | –
CNc1cc(Oc2cc(C(=O)Nc3cc(-n4cnc(C)c4)cc(C(F)(F)F)c3)ccc2C)ncn1 | – | – | – | – | – | – | – | – | 100%
CNc1cc(Oc2cc(C(=O)Nc3cc(N4CCN(C)CC4)cc(C(F)(F)F)c3)ccc2C)ncn1 | – | – | – | – | – | – | 69.2% | – | 100%
CCN1CCN(Cc2ccc(NC(=O)c3ccc(C)c(/C=C/c4cnc5[nH]ccc5c4OC)c3)cc2C(F)(F)F)CC1 | 12.9% | 60.7% | 6.4% | 9.8% | -4.1% | -10% | – | 36.9% | –
